Test results reported in ChEMBL document CHEMBL1772978, “Exploration of the activity of 7-pyrrolidino-8-methoxyisothiazoloquinolones against methicillin-resistant Staphylococcus aureus (MRSA)” (J Med Chem, 2011).
pIC50: −log10 of the molar value. ≈ marks a conversion by molar mass, not a printed value.

Key:
[1] = Inhibition of wild-type Staphylococcus aureus topoisomerase 4-mediated decatenation of kDNA after 30 mins by gel electrophoresis assay
Staphylococcus aureus [2] = assay: Antibacterial activity against methicillin-sensitive Staphylococcus aureus ATCC 29213 after 24 hrs by microdilution method; format: functional; conditions: ATCC 29213, 24 h
Procedure, shortened: (§1)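 MIC taken as the lowest concentration with no visible bacterial growth after 18-24 h at 37 °C, given in μg/mL; modal value of multiple experiments.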

DNA gyrase subunit A = DNA gyrase subunit A (Staphylococcus aureus, UniProt P20831, S84L); assay: Inhibition of Staphylococcus aureus DNA gyrase Ser84Leu mutant assessed as inhibition of supercoiling of pBR322 DNA after 60 min by gel electrophoresis assay
[3] = Cytotoxicity against human Hep2 cells after 72 hrs by alamar blue assay; format: cell-based; conditions: HEp-2 cells
Staphylococcus aureus [4] = assay: Antibacterial activity against methicillin-resistant Staphylococcus aureus ATCC 700699 after 24 hrs by microdilution method; format: functional; conditions: ATCC700699, 24 h
Procedure, shortened: (§2)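 Broth microdilution; MIC read as the lowest compound concentration that prevents visible bacterial growth after incubation at 37 °C for 18–24 h, and expressed in μg/mL.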

Escherichia coli = assay: Antibacterial activity against Escherichia coli ATCC25922 after 24 hrs by microdilution method; format: functional; conditions: ATCC25922, 24 h; procedure, shortened: as §1
Staphylococcus aureus [5] = assay: Antibacterial activity against methicillin- and quinolone-resistant Staphylococcus aureus ATCC700699 after 24 hrs by microdilution method; format: functional; conditions: ATCC700699, 24 h; procedure, shortened: as §2
[6] = Inhibition of Staphylococcus aureus topoisomerase 4 Ser80Phe mutant-mediated decatenation of kDNA after 30 mins by gel electrophoresis assay
DNA gyrase = DNA gyrase (Staphylococcus aureus, UniProt P0A0K8+P20831); assay: Inhibition of wild-type Staphylococcus aureus DNA gyrase assessed as inhibition of supercoiling of pBR322 DNA after 60 min by gel electrophoresis assay; format: protein-complex assay
Staphylococcus aureus [7] = assay: Antibacterial activity against methicillin-resistant Staphylococcus aureus clinical isolate after 24 hrs by microdilution method; format: functional; procedure, shortened: as §2
[8] = target: DNA gyrase (Staphylococcus aureus) (UniProt P0A0K8+P20831); assay: Ratio of ciprofloxacin IC50 to compound IC50 for wild-type Staphylococcus aureus DNA gyrase; format: protein-complex assay
[9] = tested on: DNA gyrase subunit A (Staphylococcus aureus), P20831 [S84L]; assay: Ratio of ciprofloxacin IC50 to compound IC50 for Staphylococcus aureus DNA gyrase Ser84Leu mutant
Staphylococcus aureus [10] = assay: Ratio of ciprofloxacin IC50 to compound IC50 for wild-type Staphylococcus aureus topoisomerase 4
Staphylococcus aureus [11] = assay: Ratio of ciprofloxacin IC50 to compound IC50 for Staphylococcus aureus topoisomerase 4 Ser80Phe mutant
Staphylococcus aureus [12] = assay: Ratio of levofloxacin MIC to compound MIC for methicillin-resistant Staphylococcus aureus clinical isolate; format: functional
Staphylococcus aureus [13] = assay: Ratio of vancomycin MIC to compound MIC for methicillin-resistant Staphylococcus aureus clinical isolate; format: functional

| SMILES | pIC50 [1] | MIC (Staphylococcus aureus [2]) [µg/mL] | CC50 at 72 h [3] [µM] | MIC (Staphylococcus aureus [4]) [µg/mL] | MIC (Escherichia coli) [µg/mL] | MIC (Staphylococcus aureus [5]) [µg/mL] | pIC50 [6] | also measured |
| --- | --- | --- | --- | --- | --- | --- | --- | --- |
| COc1c(N2CC[C@@H]([C@H](C)NCCF)C2)c(F)cc2c(=O)c3c(=O)[nH]sc3n(C3CC3)c12 (mixture of isomers) | 7.22 | 0.002 | 73 | 0.13 | 0.06 | 0.13 | 6.18 | pIC50 (DNA gyrase subunit A): 4.92; pIC50 (DNA gyrase): 5.88 |
| Cc1onc(-c2ccccc2)c1C(=O)N[C@@H]1C(=O)N2[C@@H]1SC(C)(C)[C@@H]2C(=O)O [OXACILLIN] |  |  |  |  |  |  |  | MIC50 (Staphylococcus aureus [7]): > 16 µg/mL; MIC90 (Staphylococcus aureus [7]): > 16 µg/mL |
| COc1c(N2CC[C@@H]([C@H](C)N)C2)c(F)cc2c(=O)c3c(=O)[nH]sc3n(C3CC3)c12 (mixture of isomers) | 7.40 | 0.002 | 6 | 0.06 | 0.008 | 0.06 | 6.33 | Ratio IC50 [8]: 91; Ratio [9]: > 62; pIC50 (DNA gyrase subunit A): 5.49; Ratio IC50 (Staphylococcus aureus [10]): 75; Ratio (Staphylococcus aureus [11]): 121; MIC50 (Staphylococcus aureus [7]): 0.06 µg/mL; MIC90 (Staphylococcus aureus [7]): 0.5 µg/mL; pIC50 (DNA gyrase): 6.17 |
| COc1c(N2CC[C@@H](C(C)(C)N)C2)c(F)cc2c(=O)c3c(=O)[nH]sc3n(C3CC3)c12 | 6.92 | 0.004 (≈ 0.00925 µM) | 9 | 0.06 (≈ 0.139 µM) | 0.06 (≈ 0.139 µM) | 0.06 (≈ 0.139 µM) | 6.22 | Ratio [9]: > 48; pIC50 (DNA gyrase subunit A): 5.38; Ratio (Staphylococcus aureus [12]): 256; Ratio (Staphylococcus aureus [13]): 4; Ratio (Staphylococcus aureus [11]): 95; MIC50 (Staphylococcus aureus [7]): 0.06 µg/mL (≈ 0.139 µM); MIC90 (Staphylococcus aureus [7]): 0.25 µg/mL (≈ 0.578 µM); pIC50 (DNA gyrase): 6.17 |
| C[C@H]1COc2c(N3CCN(C)CC3)c(F)cc3c(=O)c(C(=O)O)cn1c23.C[C@H]1COc2c(N3CCN(C)CC3)c(F)cc3c(=O)c(C(=O)O)cn1c23.O [LEVOFLOXACIN] |  |  |  |  |  |  |  | MIC50 (Staphylococcus aureus [7]): 16 µg/mL; MIC90 (Staphylococcus aureus [7]): > 16 µg/mL |
| CN[C@H](CC(C)C)C(=O)N[C@H]1C(=O)N[C@@H](CC(N)=O)C(=O)N[C@H]2C(=O)N[C@H]3C(=O)N[C@H](C(=O)N[C@H](C(=O)O)c4cc(O)cc(O)c4-c4cc3ccc4O)[C@H](O)c3ccc(c(Cl)c3)Oc3cc2cc(c3O[C@@H]2O[C@H](CO)[C@@H](O)[C@H](O)[C@H]2O[C@H]2C[C@](C)(N)[C@H](O)[C@H](C)O2)Oc2ccc(cc2Cl)[C@H]1O [VANCOMYCIN] |  |  |  |  |  |  |  | MIC50 (Staphylococcus aureus [7]): 1 µg/mL (≈ 0.69 µM); MIC90 (Staphylococcus aureus [7]): 1 µg/mL (≈ 0.69 µM) |
| CC(=O)NC[C@H]1CN(c2ccc(N3CCOCC3)c(F)c2)C(=O)O1 [LINEZOLID] |  |  |  |  |  |  |  | MIC (Staphylococcus aureus [7]): 1 µg/mL (≈ 2.96 µM); MIC50 (Staphylococcus aureus [7]): 1 µg/mL (≈ 2.96 µM); MIC90 (Staphylococcus aureus [7]): 2 µg/mL (≈ 5.93 µM) |
| CN[C@@H](C)[C@@H]1CCN(c2c(F)cc3c(=O)c4c(=O)[nH]sc4n(C4CC4)c3c2OC)C1 (mixture of isomers) | 6.96 | 0.008 | 12 | 0.25 | 0.03 | 0.25 | 5.94 | pIC50 (DNA gyrase subunit A): 4.73; pIC50 (DNA gyrase): 5.96 |
| COc1c(N2C[C@@H]3CCCN[C@@H]3C2)c(F)cc2c(=O)c(C(=O)O)cn(C3CC3)c12 [MOXIFLOXACIN] | 6.00 | 0.06 (≈ 0.149 µM) | > 100 | 2 (≈ 4.98 µM) | 0.03 (≈ 0.0747 µM) | 4 (≈ 9.96 µM) | 4.92 |  |
| O=C(O)c1cn(C2CC2)c2cc(N3CCNCC3)c(F)cc2c1=O [CIPROFLOXACIN] | 5.52 | 0.25 (≈ 0.754 µM) | > 100 | 32 (≈ 96.6 µM) |  | 32 (≈ 96.6 µM) | 4.24 |  |
| COc1c(N2CC[C@@H](CNCCF)C2)c(F)cc2c(=O)c3c(=O)[nH]sc3n(C3CC3)c12 |  | 0.008 (≈ 0.0178 µM) | 18 |  | 0.03 (≈ 0.0666 µM) | 0.13 (≈ 0.289 µM) |  |  |
| COc1c(N2CC[C@H](CN)C2)c(F)cc2c(=O)c3c(=O)[nH]sc3n(C3CC3)c12 |  | 0.008 (≈ 0.0198 µM) | 11 |  | 0.03 (≈ 0.0742 µM) | 0.25 (≈ 0.618 µM) |  |  |
| COc1c(N2CC[C@@H](C(C)(C)NCC(C)C)C2)c(F)cc2c(=O)c3c(=O)[nH]sc3n(C3CC3)c12 |  | 0.06 (≈ 0.123 µM) | 88 |  | 1 (≈ 2.05 µM) | 2 (≈ 4.09 µM) |  |  |
| O=c1[nH]sc2c1c(=O)c1cc(F)c(N3CCNCC3)cc1n2C1CC1 |  | 0.06 (≈ 0.166 µM) | 7 |  | 0.004 (≈ 0.0111 µM) | 4 (≈ 11.1 µM) |  |  |
| COc1c(N2CC[C@H](C(C)(C)N)C2)c(F)cc2c(=O)c3c(=O)[nH]sc3n(C3CC3)c12 |  | 0.03 (≈ 0.0694 µM) | 61 |  | 0.13 (≈ 0.301 µM) | 2 (≈ 4.62 µM) |  |  |
| COc1c(N2CC[C@@H](C3(N)CC3)C2)c(F)cc2c(=O)c3c(=O)[nH]sc3n(C3CC3)c12 |  | 0.001 (≈ 0.00232 µM) | 4 |  | 0.008 (≈ 0.0186 µM) | 0.06 (≈ 0.139 µM) |  |  |
| COc1c(N2CC[C@@H](C(N)c3nccs3)C2)c(F)cc2c(=O)c3c(=O)[nH]sc3n(C3CC3)c12 (mixture of isomers) |  | 0.004 | 5 |  | 0.13 | 0.06 |  |  |
| COc1c(N2CC[C@@H]([C@@H](C)N)C2)c(F)cc2c(=O)c3c(=O)[nH]sc3n(C3CC3)c12 |  | 0.02 (≈ 0.0478 µM) | 33 |  | 0.03 (≈ 0.0717 µM) | 0.25 (≈ 0.597 µM) |  |  |
| COc1c(N2CCC(CNCC(C)C)C2)c(F)cc2c(=O)c3c(=O)[nH]sc3n(C3CC3)c12 (racemic) |  | 0.06 (≈ 0.13 µM) | 46 |  | 0.13 (≈ 0.282 µM) | 4 (≈ 8.68 µM) |  |  |
| COc1c(N2CCNCC2)c(F)cc2c(=O)c3c(=O)[nH]sc3n(C3CC3)c12 |  | 0.06 (≈ 0.154 µM) | 27 |  | 0.03 (≈ 0.0768 µM) | 4 (≈ 10.2 µM) |  |  |
| CN[C@H]1CCN(c2c(F)cc3c(=O)c4c(=O)[nH]sc4n(C4CC4)c3c2OC)C1 |  | 0.03 (≈ 0.0742 µM) | 41 |  | 0.06 (≈ 0.148 µM) | 2 (≈ 4.94 µM) |  |  |
| COc1c(N2CC[C@@H](C(C)NC3CC3)C2)c(F)cc2c(=O)c3c(=O)[nH]sc3n(C3CC3)c12 (mixture of isomers) |  | 0.004 | 25 |  | 0.06 | 0.06 |  |  |
| CO/N=C1\CN(c2nc3c(cc2F)c(=O)c(C(=O)O)cn3C2CC2)CC1CN (centres undefined) [GEMIFLOXACIN] | 6.40 | 0.03 (≈ 0.077 µM) |  | 2 (≈ 5.14 µM) | 4 (≈ 10.3 µM) |  | 5.01 | pIC50 (DNA gyrase subunit A): < 3.70 |
